These results are taken from PMC9233141 (ChemMedChem, 2022).

The target of assay [1] is T1, PKN3 (Homo sapiens, UniProt Q6P5Z2). The assay is described as follows: split-luciferase binding assay.
Assay [2] deals with kinases in lysates of SUM159 cells. The assay is described as follows: MIB-MS kinome profiling. Format: binding. The note with it: 1 μM; for kinases on which activity was detected: threshold 5-fold change.
Assay [3] has as its target ACVR1. The note with it: read-out: ACVR1 Kd; DiscoverX profiling; cited from earlier work.
For assay [4], the target named is NLK. The note with it: read-out: Kd NLK; DiscoverX KinomeSCAN, prior annotation of PKIS2; cited from earlier work.
Assay [5] concerns human kinome. The note with it: at 1 μM, across the human kinome; cited from earlier work.
The test system of assay [6] is GAK. The assay is described as follows: GAK FRET binding. The note with it: compared to 14.
Assay [7] deals with GAK. The note with it: read-out: GAK activity in cells IC50; GAK NanoBRET; cited from earlier work.
The target in assay [8] is T1, PKN3. The assay is described as follows: PKN3 NanoBRET in-cell target engagement. It is filed as cell-based. The procedure, abridged:
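Full-length PKN3 with N-terminal NanoLuc (Gly-Ser-Ser-Gly linker) transiently expressed in HEK-293 cells for 20-30 hr at 37°C/5% CO2. Cells in Opti-MEM at 2 x 10^4/well are equilibrated 2 h with tracer K-5 (1000 nM final) and test compound. NanoBRET substrate and extracellular NanoLuc inhibitor are added, and donor/acceptor luminescence is read. IC50 comes from a variable-slope fit, normalised to controls when needed.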
Background: In BRET a luciferase serves as donor, and the signal depends on an acceptor being close.

For assay [9], the system named is GAK. In words: GAK NanoBRET. Format: cell-based. To be noted: NanoBRET GAK vs PKN3.
Where [10] appears, read: PKN3 IC50, SLCA assay (n=2), 8-point dose response.

T1 sequence (Q6P5Z2 whole entry): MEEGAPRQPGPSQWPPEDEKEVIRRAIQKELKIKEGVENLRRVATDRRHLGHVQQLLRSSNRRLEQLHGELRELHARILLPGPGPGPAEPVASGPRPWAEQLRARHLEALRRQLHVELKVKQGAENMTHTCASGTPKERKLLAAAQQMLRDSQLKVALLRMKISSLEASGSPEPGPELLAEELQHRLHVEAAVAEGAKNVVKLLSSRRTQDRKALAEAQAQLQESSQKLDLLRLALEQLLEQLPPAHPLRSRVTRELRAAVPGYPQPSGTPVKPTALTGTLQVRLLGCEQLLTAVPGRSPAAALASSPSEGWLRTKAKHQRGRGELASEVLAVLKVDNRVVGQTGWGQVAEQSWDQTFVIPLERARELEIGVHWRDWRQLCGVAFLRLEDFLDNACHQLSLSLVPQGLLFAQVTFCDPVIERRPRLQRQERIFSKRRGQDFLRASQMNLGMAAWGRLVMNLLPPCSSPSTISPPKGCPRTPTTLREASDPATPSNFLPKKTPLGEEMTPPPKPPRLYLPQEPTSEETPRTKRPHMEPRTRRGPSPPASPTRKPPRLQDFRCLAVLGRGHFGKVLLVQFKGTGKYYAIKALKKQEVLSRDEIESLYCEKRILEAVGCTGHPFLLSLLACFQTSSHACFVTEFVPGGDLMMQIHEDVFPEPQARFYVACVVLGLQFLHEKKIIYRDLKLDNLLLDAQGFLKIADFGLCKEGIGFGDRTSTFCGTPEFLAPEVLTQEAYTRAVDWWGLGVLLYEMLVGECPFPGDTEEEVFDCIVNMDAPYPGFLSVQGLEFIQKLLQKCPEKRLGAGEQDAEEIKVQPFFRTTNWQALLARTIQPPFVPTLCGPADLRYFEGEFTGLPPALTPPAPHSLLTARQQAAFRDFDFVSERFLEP

The IC50 is the concentration at which inhibition is half-maximal. Consider `COc1cc2nccc(Oc3ccc(NC(=O)C4(C(=O)Nc5ccc(F)cc5)CC4)cc3)c2cc1OC` [Cabozantinib], for which the IC50 in [1] (setting [10]) was found to be 42000 nM.
A word on the Kd: it is a measure of binding affinity in units of concentration. As to `COc1cc(Nc2ccnc3ccc(C(F)(F)F)cc23)cc(OC)c1OC` [Compound 2], the kinome profile result in assay [2] was “narrow spectrum”. Further, the “kinases on which activity was detected” value in assay [2] was “GAK and RIPK2”. Further, the Kd in assay [3] is 220 nM; in [4], < 1000 nM.
On to `COc1cc(Nc2ccnc3cc(-c4ccncc4)ccc23)cc(OC)c1OC` [Compound 3], for which the “number of kinases inhibited >90%” value in assay [5] was > 18 kinases. The molecule further came in with an IC50 in [1] (PKN3 IC50, SLCA assay) of 9 nM.
Regarding `COc1cc(Nc2ccnc3cc(I)ccc23)cc(OC)c1OC` [Compound 16, 7-iodo-N-(3,4,5-trimethoxyphenyl)quinolin-4-amine], in [2], the kinome profile entry is “narrow spectrum”; the “kinases on which activity was detected” value is “PKN3, NLK, GAK, AVCR1 and RIPK2”. Further, the “decrease in GAK activity” value in assay [6] was 3 fold. For the same molecule, the IC50 in assay [7] was 74 nM. In addition, half-maximal inhibition in [8] (IC50) was put at 1300 nM. In addition, the “drop off in activity from cell free SLCA assay to NanoBRET” value in assay [8] (PKN3) is reported as ~100 fold. Also, in [9], the “more potent on GAK than PKN3 in cells” value was found to be 17 fold.
In turn, `CS(=O)(=O)CCNCc1ccc(-c2ccc3ncnc(Nc4ccc(OCc5cccc(F)c5)c(Cl)c4)c3c2)o1` [Lapatinib] yielded an IC50 in assay [1] (setting [10]) of 5900 nM. For the same molecule, the “PKN3 binding, in words” value in assay [1] (SLCA assay) is reported as “moderate activity”.
Regarding `CNC(=O)CN1CCC(Oc2cc3c(Nc4cccc(Cl)c4F)ncnc3cc2OC)CC1` [Sapitinib], the IC50 in assay [1] (setting [10]) was 44000 nM.
`COc1cc2c(Nc3ccc(Cl)c(Cl)c3F)ncnc2cc1OC[C@@H]1C[C@@H]2CN(C)C[C@@H]2C1` [Tesevatinib] displayed an IC50 in assay [1] (setting [10]) of 240 nM.
For the molecule `COc1cc2c(Nc3ccc(Br)cc3F)ncnc2cc1OCC1CCN(C)CC1` [Vandetanib], the concentration for half-maximal inhibition (IC50) in assay [1] (setting [10]) amounted to 540 nM.
